Measurements collected from several papers.
≈ marks a conversion by molar mass, not a printed value.
Organism: Klebsiella pneumoniae
Effect on: microbial growth

Compound	assay	test system	MIC [µg/mL]
Cc1c(NN=C(C#N)C2=NC(=O)CS2)c(=O)n(-c2ccccc2)n1C	broth dilution		0.98 (≈ 2.77 µM)
CCCCCCC#Cc1cncc(-c2nnc(SCc3cc([N+](=O)[O-])cc([N+](=O)[O-])c3)n2C)c1			≥ 20
Fc1c(F)c(F)c(-c2c(F)c(F)c(F)c(F)c2F)c(F)c1F		ATCC13883	> 250
CN[C@@H]1[C@H](O)[C@H](NC)[C@H]2O[C@@]3(O)C(=O)C[C@@H](C)O[C@H]3O[C@@H]2[C@H]1O	broth dilution	ATCC33495	> 200
COC(=O)c1cc(-c2cccc(NC(=O)Nc3cccc(C#N)c3)c2)on1	broth dilution	BAA1705	> 64
Fc1c(F)c(F)c(F)c(F)c1F		ATCC13883	> 250
COC(=O)c1cc(-c2ccc(OC)c(NC(=O)Nc3ccc(Cl)c(Cl)c3)c2)on1	broth dilution	BAA1705	> 64
CCCCCCC#Cc1cncc(-c2nnc(Sc3ccc([N+](=O)[O-])cc3[N+](=O)[O-])n2C)c1			≥ 20
COC(=O)c1cc(-c2cccc(NC(=O)Nc3ccccc3C)c2)on1	broth dilution	BAA1705	> 64
CCCCCCCCCC(=O)N[C@@H](Cc1c[nH]c2ccccc12)C(=O)N[C@H](CC(N)=O)C(=O)N[C@@H](CC(=O)O)C(=O)N[C@@H]1C(=O)NCC(=O)N[C@@H](CCCN)C(=O)N[C@@H](CC(=O)O)C(=O)N[C@H](C)C(=O)N[C@@H](CC(=O)O)C(=O)NCC(=O)N[C@H](CO)C(=O)N[C@@H]([C@H](C)CC(=O)O)C(=O)N[C@@H](CC(=O)c2ccccc2N)C(=O)O[C@@H]1C	broth dilution	ATCC10031	> 64
